≈ marks a conversion by molar mass, not a printed value.
What was measured:
Type in all cases: functional
[1] = tested on: Candida albicans; assay: Antifungal activity against Candida albicans ATCC 44859 after 24 hrs by microdilution broth method; conditions: ATCC 44859, 24 h
In short: (§1)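 CLSI M27-A3 broth microdilution in RPMI 1640 with glutamine, buffered to pH 7.0 with MOPS; DMSO diluent. Yeast inoculum 5 × 10^3 ± 0.2 CFU/mL. Moulds grown on Sabouraud agar 3–10 days before spore harvest, final inoculum 0.5-5 × 10^4 CFU/mL, checked in a Bürker chamber. Incubated dark, humid, 35 °C, read at 24 and 48 h visually and at 540 nm. MIC taken as ≥80% (yeasts) or ≥50% (filamentous) growth reduction versus control.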

[2] = tested on: Mycobacterium tuberculosis; assay: Antimycobacterial activity against Mycobacterium tuberculosis H37Rv 331/88 after 21 days; conditions: H37Rv 331/88, 504 h
[3] = tested on: Staphylococcus aureus; assay: Antibacterial activity against Staphylococcus aureus CCM 4516/08 after 24 hrs by microdilution broth method; conditions: CCM 4516/08, 24 h
[4] = tested on: Aspergillus fumigatus; assay: Antifungal activity against Aspergillus fumigatus 231 after 48 hrs by microdilution broth method; conditions: Aspergillus fumigatus, 231, 48 h; in short: as §1
[5] = tested on: Enterococcus sp.; assay: Antibacterial activity against Enterococcus sp. J 14365/08 after 48 hrs by microdilution broth method; conditions: J 14365/08, 48 h
In short: (§2)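 Mueller-Hinton broth microdilution (modified M07-A07), pH 7.4 (±0.2). Compounds dissolved in DMSO, tested at final 500 to 0.49 µmol/L. Inoculum in sterile water matched to 0.5 McFarland. Incubated in the dark, humid atmosphere, 35 °C, read at 24 and 48 h visually and at 540 nm. MIC taken as ≥95% growth reduction (IC95) versus control.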

[6] = tested on: Mycobacterium avium; assay: Antimycobacterial activity against Mycobacterium avium 330/80 after 14 days; conditions: 330/80, 336 h
[7] = tested on: Mycobacterium kansasii; assay: Antimycobacterial activity against Mycobacterium kansasii 6509/96 after 14 days; conditions: 6509/96, 336 h
In short: (§3)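 Šula's semisynthetic medium micromethod at 37 °C, read after 7, 14 and 21 days. The 1.0 McFarland suspension was diluted 10^-4. MIC determined. 6509/96 is a clinical isolate.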

[8] = tested on: Aspergillus fumigatus; assay: Antifungal activity against Aspergillus fumigatus 231 after 24 hrs by microdilution broth method; conditions: Aspergillus fumigatus, 231, 24 h; in short: as §1
[9] = tested on: Candida albicans; assay: Antifungal activity against Candida albicans ATCC 44859 after 48 hrs by microdilution broth method; conditions: ATCC 44859, 48 h; in short: as §1
[10] = tested on: Enterococcus sp.; assay: Antibacterial activity against Enterococcus sp. J 14365/08 after 24 hrs by microdilution broth method; conditions: J 14365/08, 24 h; in short: as §2
[11] = tested on: Candida tropicalis; assay: Antifungal activity against Candida tropicalis 156 after 24 hrs by microdilution broth method; conditions: Candida tropicalis, 156, 24 h; in short: as §1
[12] = tested on: Mycobacterium avium; assay: Antimycobacterial activity against Mycobacterium avium 330/80 after 21 days; conditions: 330/80, 504 h
[13] = tested on: Pichia kudriavzevii; assay: Antifungal activity against Candida krusei E28 after 48 hrs by microdilution broth method; conditions: E28, 48 h; in short: as §1
[14] = tested on: Klebsiella pneumoniae; assay: Antibacterial activity against ESBL-positive Klebsiella pneumoniae J 14368/08 after 24 hrs by microdilution broth method; conditions: J 14368/08, 24 h; in short: as §2
[15] = tested on: Staphylococcus aureus; assay: Antibacterial activity against methicillin-resistant Staphylococcus aureus H 5996/08 after 24 hrs by microdilution broth method; conditions: H 5996/08, 24 h
[16] = tested on: Escherichia coli; assay: Antibacterial activity against Escherichia coli CCM4517 after 48 hrs by microdilution broth method; conditions: CCM4517, 48 h; in short: as §2
[17] = tested on: Trichosporon asahii; assay: Antifungal activity against Trichosporon asahii 1188 after 24 hrs by microdilution broth method; conditions: Trichosporon asahii, 1188, 24 h; in short: as §1
[18] = tested on: Staphylococcus epidermidis; assay: Antibacterial activity against Staphylococcus epidermidis H 6966/08 after 48 hrs by microdilution broth method; conditions: H 6966/08, 48 h; in short: as §2
[19] = tested on: Klebsiella pneumoniae; assay: Antibacterial activity against ESBL-positive Klebsiella pneumoniae J 14368/08 after 48 hrs by microdilution broth method; conditions: J 14368/08, 48 h; in short: as §2
[20] = tested on: Staphylococcus epidermidis; assay: Antibacterial activity against Staphylococcus epidermidis H 6966/08 after 24 hrs by microdilution broth method; conditions: H 6966/08, 24 h; in short: as §2
[21] = tested on: Nakaseomyces glabratus; assay: Antifungal activity against Candida glabrata 20/I after 48 hrs by microdilution broth method; in short: as §1
[22] = tested on: Candida tropicalis; assay: Antifungal activity against Candida tropicalis 156 after 48 hrs by microdilution broth method; conditions: Candida tropicalis, 156, 48 h; in short: as §1
[23] = tested on: Lichtheimia corymbifera; assay: Antifungal activity against Absidia corymbifera 272 after 24 hrs by microdilution broth method; conditions: Lichtheimia corymbifera, 272, 24 h; in short: as §1
[24] = tested on: Staphylococcus aureus; assay: Antibacterial activity against Staphylococcus aureus CCM 4516/08 after 48 hrs by microdilution broth method; conditions: CCM 4516/08, 48 h
[25] = tested on: Pichia kudriavzevii; assay: Antifungal activity against Candida krusei E28 after 24 hrs by microdilution broth method; conditions: E28, 24 h; in short: as §1
[26] = tested on: Mycobacterium kansasii; assay: Antimycobacterial activity against Mycobacterium kansasii 235/80 after 14 days; conditions: 235/80, 336 h; in short: as §3
[27] = tested on: Staphylococcus aureus; assay: Antibacterial activity against methicillin-resistant Staphylococcus aureus H 5996/08 after 48 hrs by microdilution broth method; conditions: H 5996/08, 48 h
[28] = tested on: Klebsiella pneumoniae; assay: Antibacterial activity against Klebsiella pneumoniae D 11750/08 after 24 hrs by microdilution broth method; conditions: D 11750/08, 24 h; in short: as §2
[29] = tested on: Mycobacterium kansasii; assay: Antimycobacterial activity against Mycobacterium kansasii 6509/96 after 21 days; conditions: 6509/96, 504 h; in short: as §3
[30] = tested on: Escherichia coli; assay: Antibacterial activity against Escherichia coli CCM4517 after 24 hrs by microdilution broth method; conditions: CCM4517, 24 h; in short: as §2
[31] = tested on: Mycobacterium kansasii; assay: Antimycobacterial activity against Mycobacterium kansasii 235/80 after 7 days; conditions: 235/80, 168 h; in short: as §3
[32] = tested on: Nakaseomyces glabratus; assay: Antifungal activity against Candida glabrata 20/I after 24 hrs by microdilution broth method; in short: as §1
[33] = tested on: Mycobacterium tuberculosis; assay: Antimycobacterial activity against Mycobacterium tuberculosis H37Rv 331/88 after 14 days; conditions: H37Rv 331/88, 336 h
[34] = tested on: Pseudomonas aeruginosa; assay: Antibacterial activity against Pseudomonas aeruginosa CCM 1961 after 24 hrs by microdilution broth method; conditions: CCM 1961, 24 h; in short: as §2
[35] = tested on: Trichophyton mentagrophytes; assay: Antifungal activity against Trichophyton mentagrophytes 445 after 48 hrs by microdilution broth method; conditions: Trichophyton mentagrophytes, 445, 48 h
[36] = tested on: Trichosporon asahii; assay: Antifungal activity against Trichosporon asahii 1188 after 48 hrs by microdilution broth method; conditions: Trichosporon asahii, 1188, 48 h; in short: as §1
[37] = tested on: Trichophyton mentagrophytes; assay: Antifungal activity against Trichophyton mentagrophytes 445 after 24 hrs by microdilution broth method; conditions: Trichophyton mentagrophytes, 445, 24 h
[38] = tested on: Lichtheimia corymbifera; assay: Antifungal activity against Absidia corymbifera 272 after 48 hrs by microdilution broth method; conditions: Lichtheimia corymbifera, 272, 48 h; in short: as §1
[39] = tested on: Mycobacterium kansasii; assay: Antimycobacterial activity against Mycobacterium kansasii 235/80 after 21 days; conditions: 235/80, 504 h; in short: as §3
[40] = tested on: Pseudomonas aeruginosa; assay: Antibacterial activity against Pseudomonas aeruginosa CCM 1961 after 48 hrs by microdilution broth method; conditions: CCM 1961, 48 h; in short: as §2
[41] = tested on: Klebsiella pneumoniae; assay: Antibacterial activity against Klebsiella pneumoniae D 11750/08 after 48 hrs by microdilution broth method; conditions: D 11750/08, 48 h; in short: as §2
[42] = tested on: Mycobacterium kansasii; assay: Antimycobacterial activity against Mycobacterium kansasii 6509/96 after 7 days; conditions: 6509/96, 168 h; in short: as §3

## O=C(Nc1cccc(Br)c1)c1ccc([N+](=O)[O-])cc1O
[1]
  MIC: > 500 µM
[2]
  MIC: 16 µM (≈ 5.39 µg/mL)
[3]
  MIC: 3.9 µM (≈ 1.31 µg/mL)
[4]
  MIC: > 500 µM
[5]
  MIC: 500 µM (≈ 169 µg/mL)
[6]
  MIC: 32 µM (≈ 10.8 µg/mL)
[7]
  MIC: 16 µM (≈ 5.39 µg/mL)
[8]
  MIC: > 500 µM
[9]
  MIC: > 500 µM
[10]
  MIC: 500 µM (≈ 169 µg/mL)
[11]
  MIC: > 500 µM
[12]
  MIC: 62.5 µM (≈ 21.1 µg/mL)
[13]
  MIC: 250 µM (≈ 84.3 µg/mL)
[14]
  MIC: 500 µM (≈ 169 µg/mL)
[15]
  MIC: 3.9 µM (≈ 1.31 µg/mL)
[16]
  MIC: > 500 µM
[17]
  MIC: 31.2 µM (≈ 10.5 µg/mL)
[18]
  MIC: 3.9 µM (≈ 1.31 µg/mL)
[19]
  MIC: 500 µM (≈ 169 µg/mL)
[20]
  MIC: 3.9 µM (≈ 1.31 µg/mL)
[21]
  MIC: > 500 µM
[22]
  MIC: > 500 µM
[23]
  MIC: 250 µM (≈ 84.3 µg/mL)
[24]
  MIC: 3.9 µM (≈ 1.31 µg/mL)
[25]
  MIC: 62.5 µM (≈ 21.1 µg/mL)
[26]
  MIC: 16 µM (≈ 5.39 µg/mL)
[27]
  MIC: 3.9 µM (≈ 1.31 µg/mL)
[28]
  MIC: 500 µM (≈ 169 µg/mL)
[29]
  MIC: 16 µM (≈ 5.39 µg/mL)
[30]
  MIC: 500 µM (≈ 169 µg/mL)
[31]
  MIC: 8 µM (≈ 2.7 µg/mL)
[32]
  MIC: > 500 µM
[33]
  MIC: 16 µM (≈ 5.39 µg/mL)
[34]
  MIC: > 500 µM
[35]
  MIC: 250 µM (≈ 84.3 µg/mL)
[36]
  MIC: 125 µM (≈ 42.1 µg/mL)
[37]
  MIC: 62.5 µM (≈ 21.1 µg/mL)
[38]
  MIC: 500 µM (≈ 169 µg/mL)
[39]
  MIC: 16 µM (≈ 5.39 µg/mL)
[40]
  MIC: > 500 µM
[41]
  MIC: 500 µM (≈ 169 µg/mL)
[42]
  MIC: 16 µM (≈ 5.39 µg/mL)

## O=C(Nc1ccc([N+](=O)[O-])c(C(F)(F)F)c1)c1ccc([N+](=O)[O-])cc1O
[1]
  MIC: > 500 µM
[2]
  MIC: 16 µM (≈ 5.94 µg/mL)
[3]
  MIC: 7.81 µM (≈ 2.9 µg/mL)
[4]
  MIC: 250 µM (≈ 92.8 µg/mL)
[5]
  MIC: 500 µM (≈ 186 µg/mL)
[6]
  MIC: 62.5 µM (≈ 23.2 µg/mL)
[7]
  MIC: 32 µM (≈ 11.9 µg/mL)
[8]
  MIC: 250 µM (≈ 92.8 µg/mL)
[9]
  MIC: > 500 µM
[10]
  MIC: 250 µM (≈ 92.8 µg/mL)
[11]
  MIC: > 500 µM
[12]
  MIC: 62.5 µM (≈ 23.2 µg/mL)
[13]
  MIC: 250 µM (≈ 92.8 µg/mL)
[14]
  MIC: > 500 µM
[15]
  MIC: 3.9 µM (≈ 1.45 µg/mL)
[16]
  MIC: > 500 µM
[17]
  MIC: 250 µM (≈ 92.8 µg/mL)
[18]
  MIC: 7.81 µM (≈ 2.9 µg/mL)
[19]
  MIC: > 500 µM
[20]
  MIC: 7.81 µM (≈ 2.9 µg/mL)
[21]
  MIC: > 500 µM
[22]
  MIC: > 500 µM
[23]
  MIC: 125 µM (≈ 46.4 µg/mL)
[24]
  MIC: 7.81 µM (≈ 2.9 µg/mL)
[25]
  MIC: 250 µM (≈ 92.8 µg/mL)
[26]
  MIC: 32 µM (≈ 11.9 µg/mL)
[27]
  MIC: 3.9 µM (≈ 1.45 µg/mL)
[28]
  MIC: > 500 µM
[29]
  MIC: 32 µM (≈ 11.9 µg/mL)
[30]
  MIC: > 500 µM
[31]
  MIC: 16 µM (≈ 5.94 µg/mL)
[32]
  MIC: > 500 µM
[33]
  MIC: 16 µM (≈ 5.94 µg/mL)
[34]
  MIC: > 500 µM
[35]
  MIC: > 500 µM
[36]
  MIC: 500 µM (≈ 186 µg/mL)
[37]
  MIC: 500 µM (≈ 186 µg/mL)
[38]
  MIC: 125 µM (≈ 46.4 µg/mL)
[39]
  MIC: 32 µM (≈ 11.9 µg/mL)
[40]
  MIC: > 500 µM
[41]
  MIC: > 500 µM
[42]
  MIC: 16 µM (≈ 5.94 µg/mL)

— ChEMBL document CHEMBL3627671, “Novel derivatives of nitro-substituted salicylic acids: Synthesis, antimicrobial activity and cytotoxicity” (Bioorg Med Chem, 2015)
